What all share (type): functional, organism-based
Experiment [1] concerns Mycobacterium tuberculosis. Description: Antibacterial activity against Mycobacterium tuberculosis containing pncA gene with C deletion at nt 99 assessed as at 100 mg/liter. In a few lines: (§1)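 Clinical M. tuberculosis isolates first grown on Löwenstein-Jensen medium 3 to 4 weeks at 37°C. Radiometric BACTEC 460 test in acidified PZA test medium. Inoculum: ~McFarland 1 suspension grown in 12B medium until growth index (GI) >300. Paired vials per strain: drug-free control and PZA 100 mg/liter. Read when control GI reached 200. Resistant if PZA-vial GI >11% of control GI, susceptible if <9%.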

In experiment [2] the test system is Mycobacterium tuberculosis. Description: (§2) Antibacterial activity against Mycobacterium tuberculosis containing wild type PZase assessed as at 100 mg/liter. In a few lines: as §1
Experiment [3] deals with Mycobacterium tuberculosis. The experiment is described as §2. In a few lines:
as §1
The source holds these as a separate data set.

Active and inactive are the calls of the source. The calls are words filed in the database; no cut-off is given here.

On to `NC(=O)c1cnccn1`, for which the result in experiment [1] and in experiment [3] was inactive. For the same compound, in experiment [2], the result was Active.

The record behind these values is ChEMBL document CHEMBL1255334.
